This is an account of results in ChEMBL document CHEMBL2034813, “2-(Alkyl/aryl)amino-6-benzylpyrimidin-4(3H)-ones as inhibitors of wild-type and mutant HIV-1: enantioselectivity studies” (J Med Chem, 2012).

Calls of active or inactive are those of the source. The calls are words filed in the database; no cut-off is given here.

Usually EC50 stands for the concentration giving half of the maximal effect. A word on the CC50: it is the concentration giving 50% cytotoxicity. The low end stands for harm at low concentration, the high end for better tolerance by the cells.

For series [1], the system named is Human immunodeficiency virus 1. Briefly: Antiviral activity against HIV1 harboring reverse transcriptase Y188L mutant infected in human MT4 cells assessed as inhibition of virus-induced cytopathic effect after 5 days by MTT assay. Format: functional, organism-based. The settings on record: Human immunodeficiency virus 1, MT4, 120 h. A general note: Protection from cytopathic effect is a common read-out in antiviral testing.

The subject of series [2] is Human immunodeficiency virus 1. Nature of the series: Resistance ratio of EC50 for HIV1 harboring reverse transcriptase K103N mutant to EC50 for wild type HIV1 NL4-3. The class given is functional. Summed up: (§1)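 MT-4 cells, MTT read-out of HIV-induced cytopathic effect; fold resistance calculated as EC50 against the drug-resistant strain divided by EC50 against WT NL4-3; EC50 values are means ± SD from at least three experiments.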

Series [3] deals with Human immunodeficiency virus 1. Briefly: Resistance ratio of ID50 for HIV1 reverse transcriptase Y181I mutant to ID50 HIV1 wild type reverse transcriptase.
A short description of series [4]: Selectivity index, ratio of CC50 for human MT4 cells to EC50 for wild type HIV1 NL4-3. The class given is toxicity, cell-based. The conditions noted are these: read-out: Ratio CC50/EC50.
For series [5], the system named is Human immunodeficiency virus 1. Briefly: Resistance ratio of ID50 for HIV1 reverse transcriptase K103N mutant to ID50 HIV1 wild type reverse transcriptase.
The nature of series [6]: Cytotoxicity against human MT4 cells after 5 days by MTT assay. The class given is cell-based. In a few lines:
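Noninfected lymphoid MT-4 cells were exposed to compound. […] Values are means ± SD from at least three experiments.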
On the technique in general: Formazan colour is commonly taken as a measure of viable cells.

In series [7] the test system is Human immunodeficiency virus 1. Nature of the series: Antiviral activity against HIV1 harboring reverse transcriptase Y181C mutant infected in human MT4 cells assessed as inhibition of virus-induced cytopathic effect after 5 days by MTT assay. Format: functional, organism-based. The conditions noted are these: Human immunodeficiency virus 1, MT4, 120 h.
Series [8] relates to Human immunodeficiency virus type 1 reverse transcriptase (Human immunodeficiency virus 1), Q72547 [Y181I].
Series [9] has as its system Human immunodeficiency virus 1. Nature of the series: Antiviral activity against HIV1 harboring reverse transcriptase K103N mutant infected in human MT4 cells assessed as inhibition of virus-induced cytopathic effect after 5 days by MTT assay. Format: functional, organism-based. The conditions noted are these: Human immunodeficiency virus 1, MT4, 120 h.
Series [10] relates to Human immunodeficiency virus type 1 reverse transcriptase (Human immunodeficiency virus 1), Q72547 [K103N]. Briefly: Noncompetitive inhibition of HIV1 reverse transcriptase K103N mutant using varying concentration of [3H]dTTP by steady state kinetic analysis. Summed up: (§2)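 Recombinant RT (WT or K103N), RNA-dependent DNA polymerase activity with poly(rA)/oligo(dT) 10:1 and [3H]-dTTP (1 Ci/mmol), 8% final DMSO; steady-state kinetics at fixed inhibitor concentrations, one substrate (nucleic acid or nucleotide) varied while the other kept saturating.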

The subject of series [11] is Human immunodeficiency virus 1. Briefly: Resistance ratio of ID50 for HIV1 reverse transcriptase L100I mutant to ID50 HIV1 wild type reverse transcriptase.
In series [12] the target is Human immunodeficiency virus type 1 reverse transcriptase (Human immunodeficiency virus 1) (UniProt Q72547).
Series [13] has as its system Human immunodeficiency virus type 1 reverse transcriptase (Human immunodeficiency virus 1), Q72547 [K103N]. Nature of the series: Noncompetitive inhibition of HIV1 reverse transcriptase K103N mutant using varying concentration of varying polyrA/oligodT by steady state kinetic analysis. Summed up: as §2
Series [14] relates to Human immunodeficiency virus 1. Briefly: Resistance ratio of EC50 for HIV1 harboring reverse transcriptase Y188L mutant to EC50 for wild type HIV1 NL4-3. Format: functional. Summed up: as §1
Series [15] addresses Human immunodeficiency virus type 1 reverse transcriptase (Human immunodeficiency virus 1) (UniProt Q72547). Nature of the series: Noncompetitive inhibition of HIV1 wild type reverse transcriptase using varying concentration of [3H]dTTP by steady state kinetic analysis. In a few lines:
as §2

The subject of series [16] is Human immunodeficiency virus 1. Nature of the series: Antiviral activity against wild type HIV1 NL4-3 infected in human MT4 cells assessed as inhibition of virus-induced cytopathic effect after 5 days by MTT assay. The conditions noted are these: Human immunodeficiency virus 1, NL4-3, MT4, 120 h. Format: functional, organism-based. Summed up:
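Lymphoid MT-4 cells infected with wild-type HIV-1 NL4-3. […] Values are means ± SD from at least three experiments.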

Series [17] has as its system Human immunodeficiency virus 1. Briefly: Resistance ratio of ID50 for HIV1 reverse transcriptase V106A mutant to ID50 HIV1 wild type reverse transcriptase.
The test system of series [18] is Human immunodeficiency virus type 1 reverse transcriptase (Human immunodeficiency virus 1), Q72547 [L100I].
Series [19] concerns Human immunodeficiency virus 1. Briefly: Resistance ratio of ID50 for HIV1 reverse transcriptase Y188L mutant to ID50 HIV1 wild type reverse transcriptase.
Series [20] addresses Human immunodeficiency virus type 1 reverse transcriptase (Human immunodeficiency virus 1) (UniProt Q72547). Nature of the series: Noncompetitive inhibition of HIV1 wild type reverse transcriptase using varying concentration of varying polyrA/oligodT by steady state kinetic analysis. In a few lines:
as §2

Series [21] concerns Human immunodeficiency virus type 1 reverse transcriptase (Human immunodeficiency virus 1), Q72547 [K103N].
Series [22] deals with Human immunodeficiency virus 1. Briefly: Resistance ratio of EC50 for HIV1 harboring reverse transcriptase Y181C mutant to EC50 for wild type HIV1 NL4-3. Format: functional. In a few lines: as §1
Series [23] has as its system Human immunodeficiency virus type 1 reverse transcriptase (Human immunodeficiency virus 1), Q72547 [V106A].
A short description of series [24]: Ratio of TMC120 CC50 to compound CC50 for human MT4 cells. The class given is ADME, cell-based.

Regarding `Cc1ccnc2c1NC(=O)c1cccnc1N2C1CC1` [NEVIRAPINE], the EC50 in [1] and in series [7] was above 7.5 µM throughout. Further, the “Ratio EC50” value in [2] stood at 47. Also, the figures for the Ratio in series [3] and in series [5] were 87 and 20, respectively. Further, the selectivity ratio in series [4] turned out to be 58. Moreover, the CC50 at 120 h in [6] was found to be 7.5 µM.

With `CCCN(C)c1nc([C@H](C)c2c(F)cccc2F)c(C)c(=O)[nH]1`, the EC50 in series [1] was found to be 0.028 µM; in series [9], 0.011 µM; in series [16] it was 0.0013 µM; in [7] it was 0.013 µM. Also, the entries for the “Ratio EC50” value in series [2], in series [14] and in series [22] were 8, 22 and 10, respectively. The ID50 in series [8] is 0.45 µM; in series [12], 0.002 µM; in series [18], 0.096 µM; in series [21] it was 0.096 µM; in series [23], 0.003 µM. Further, the Ratio in series [3] was found to be 200; in series [11], 50; in [17] it was 1.5; in series [19], 100; in series [5], 48. For the same compound, the inhibition entry in [10], in series [13], in series [15] and in series [20] was “Active” throughout. Besides, the selectivity ratio in series [4] stood at 58000. Moreover, in [6], the midpoint of cytotoxicity, the CC50 at 120 h, lay at 75 µM.

For `Cc1c(N)nc(Nc2ccc(C#N)cc2)nc1[C@@H](C)c1c(F)cccc1F`, the EC50 is 6.5 µM in [1], 4.5 µM in series [9], 1 µM in series [16] and above 38 µM in series [7]. The entries for the “Ratio EC50” value in [2] and in series [14] were 4 and 6, respectively. The ID50 was above 20 µM in series [8]; 0.18 µM in series [12]; above 15 µM in series [18]; 0.24 µM in series [21]; 0.064 µM in series [23]. The selectivity ratio in [4] turned out to be 40. For the same compound, the Ratio in [17] was found to be 0.3; in [19], 3; in series [5], 1.3. For the same compound, in [6], it took 38 µM to reach half-maximal cytotoxicity (CC50 at 120 h).

For the compound `CCCN(C)c1nc(C(C)c2c(F)cccc2F)c(C)c(=O)[nH]1` (racemic), the EC50 in [1] amounted to 0.049 µM; in series [9], 0.0165 µM; in series [16], 0.0019 µM; in series [7], 0.017 µM. The “Ratio EC50” value in series [2] came out at 9; in [14], 26; in series [22] it was 9. Also, the ID50 amounted to 1.26 µM in [8]; 0.03 µM in series [12]; 0.177 µM in [18]; 0.174 µM in [21]; 0.019 µM in [23]. For the same compound, the Ratio in series [3] came out at 40; in series [11], 6; in series [17], 0.6; in series [19] it was 50; in [5] it was 6. Besides, the selectivity ratio in series [4] was above 41000. The same compound had a CC50 at 120 h in [6] above 78 µM.

As to `CCCN(C)c1nc([C@@H](C)c2c(F)cccc2F)c(C)c(=O)[nH]1`, the EC50 was above 78 µM in series [1], above 78 µM in [9], 15 µM in series [16] and above 78 µM in series [7]. Besides, the ID50 in series [8] is above 20 µM; in series [12], 0.975 µM; in series [18], 0.35 µM; in series [21], above 20 µM; in [23], 0.12 µM. Moreover, the Ratio stood at 0.4 in [11] and 0.1 in series [17]. In series [4], the selectivity ratio was above 5.2. The CC50 at 120 h in series [6] was above 78 µM.

Regarding `Cc1cc(C)c(Nc2ccnc(Nc3ccc(C#N)cc3)n2)c(C)c1` [DAPIVIRINE], the EC50 in series [16] stood at 0.0006 µM. Besides, the midpoint of cytotoxicity in series [6], the CC50 at 120 h, lay at 3 µM.

Consider `Cc1c(N)nc(Nc2ccc(C#N)cc2)nc1[C@H](C)c1c(F)cccc1F`, for which the EC50 was 0.0071 µM in series [1], 0.0008 µM in series [9], 0.0001 µM in series [16] and 0.031 µM in series [7]. The “Ratio EC50” value is listed as 8 in series [2], 70 in [14] and 300 in [22]. The ID50 in [8] was determined as 0.75 µM; in series [12], 0.008 µM; in series [18], 0.15 µM; in series [21] it was 0.008 µM; in series [23], 0.0003 µM. Also, the selectivity ratio in series [24] came to 10; in series [4], 300000. In addition, the Ratio in series [3] stood at 90; in [11], 20; in series [17], 0.04; in [19] it was 0.4; in series [5], 1. For the same compound, the inhibition entry in series [10], in series [13], in series [15] and in [20] was “Active” throughout. Further, in [6], it took 31 µM to reach half-maximal cytotoxicity (CC50 at 120 h).

As to `O=C1Nc2ccc(Cl)cc2[C@@](C#CC2CC2)(C(F)(F)F)O1` [EFAVIRENZ], the EC50 is 0.0073 µM in [16] and 0.01 µM in [7]. Further, the CC50 at 120 h in series [6] was determined as 3.2 µM.
